Source: ChEMBL document CHEMBL5252642, “Design and synthesis of naturally-inspired SARS-CoV-2 inhibitors” (RSC Med Chem, 2023)
pEC50, pIC50: −log10 of the molar value. Active and inactive are the calls of the source. The calls are words filed in the database; no cut-off is given here.

Assays:
[1] = tested on: SARS-CoV-2; test: Antiviral activity against SARS-CoV-2 BetaCoV/France/IDF0372/2020 infected human A549-ACE2 cells assessed as inhibition of viral replication by qRT-PCR analysis; format: functional, organism-based; details: Severe acute respiratory syndrome coronavirus 2, BetaCoV/France/IDF0372/2020, A549-ACE2
[2] = Cytotoxicity against human A549-ACE2 cells; format: toxicity, cell-based
Procedure, shortened: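 A549-ACE2 cells (2,000/well) were exposed to compounds for 72 h. Viability was read as CellTiter-Glo luminescence. Controls were 0.5% DMSO and 10 µM camptothecin. Values come from triplicate dose-response curves.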

[3] = (§1) Inhibition of SARS-CoV-2 N-terminus His tagged nsp10/nsp16 complex expressed in Escherichia coli using [3H]SAM as substrate by scintillation proximity assay; set-up: species or system Severe acute respiratory syndrome coronavirus 2
Procedure, shortened: (§2)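 Compounds were serially titrated from 8 µM to 2 mM DMSO stocks, giving 5% DMSO final. They were preincubated 2 h at 23 °C with 125 nM nsp10–nsp16 (8:1) in 50 mM Tris-HCl pH 7.5, 1.5 mM MgCl2, 1 mM TCEP and 0.01% Triton X-100. Then 0.8 µM RNA and 2 µM SAM (30% 3H-SAM) were added for 30 min at 23 °C. Radioactivity was read. Tests were in triplicate, with curves constrained to 0–100.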

[4] = molecular target: Replicase polyprotein 1ab (Severe acute respiratory syndrome coronavirus 2, UniProt P0DTD1); test: (§3) Inhibition of SARS-CoV-2 nsp14 guanine-N7-methyltransferase activity
Procedure, shortened: (§4)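 Compounds were serially titrated from 8 µM to 2 mM DMSO stocks, giving 5% DMSO final. They were preincubated 2 h at 23 °C with 1.5 nM nsp14 in 20 mM Tris-HCl pH 7.5, 0.25 mM MgCl2, 1 mM TCEP and 0.01% Triton X-100. Then 50 nM RNA and 0.25 µM 3H-SAM were added for 20 min. Radioactivity was read. Tests were in triplicate, with SAH as positive control and curves constrained to 0–100.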

[5] = tested on: Severe acute respiratory syndrome coronavirus 2; test: as §1; procedure, shortened: as §2
[6] = molecular target: Replicase polyprotein 1ab (Severe acute respiratory syndrome coronavirus 2) (UniProt P0DTD1); test: as §3; procedure, shortened: as §4

SMILES	pEC50 [1]	CC50 [2]	pIC50 [3]	pIC50 [4]	inhibition [5]	inhibition [6]
Cc1ccc(S(=O)(=O)N2C[C@@]34CN(Cc5ccccc5)C[C@@H](O3)[C@H]3[C@@H](Oc5ncccn5)CC[C@]2(C(C)C)[C@H]34)cc1	5.21	6.3 µM				
Cc1ccc(S(=O)(=O)N2C[C@@]34CN(Cc5ccccc5)C[C@@H](O3)[C@H]3C(=O)C=C[C@]2(C(C)C)[C@H]34)cc1	4.80	14 µM				
Cc1ccc(S(=O)(=O)N2C[C@@]34CN(C(=O)c5ccc(N)cn5)C[C@@H](O3)[C@@H]3[C@H]4[C@@]2(C(C)C)CC[C@@H]3O)cc1	4.43	> 50 µM				
Nc1ncnc2c1ncn2[C@@H]1O[C@H](CSCC[C@H](N)C(=O)O)[C@@H](O)[C@H]1O [S-ADENOSYLHOMOCYSTEINE]			5.41	6.66		
CNC(=O)N1C[C@H]2O[C@]3(C1)CN(S(=O)(=O)c1ccc(C)cc1)[C@]1(C(C)C)CC[C@H](O)[C@H]2[C@H]31	< 4.30	> 50 µM				
Cc1ccc(S(=O)(=O)N2C[C@@]34CN(C)C[C@@H](O3)[C@H]3C(=O)CC[C@]2(C(C)C)[C@H]34)cc1	< 4.30	> 50 µM				
COc1cc(CN2C[C@H]3O[C@]4(C2)CN(S(=O)(=O)c2ccc(C)cc2)[C@]2(C(C)C)CC[C@H](O)[C@H]3[C@H]42)cc(OC)c1	5.25	13 µM				
Cc1ccc(S(=O)(=O)N2C[C@@]34CN(C(=O)c5cccs5)C[C@@H](O3)[C@H]3[C@@H](Oc5cc(C)nc(N)n5)CC[C@]2(C(C)C)[C@H]34)cc1	< 4.30	> 50 µM				
Cc1ccc(S(=O)(=O)N2C[C@@]34CN(C(=O)c5cccs5)C[C@@H](O3)[C@@H]3[C@H]4[C@@]2(C(C)C)CC[C@@H]3O)cc1	4.80	> 50 µM				
COc1ccc(CCN2C[C@H]3O[C@]4(C2)CN(S(=O)(=O)c2ccc(C)cc2)[C@]2(C(C)C)C=CC(=O)[C@H]3[C@H]42)cc1	4.89	6.6 µM				
COc1cc(CN2C[C@H]3O[C@]4(C2)CN(S(=O)(=O)c2ccc(C)cc2)[C@]2(C(C)C)CC[C@H](OCCCN(C)C)[C@H]3[C@H]42)cc(OC)c1	5.85	7.7 µM		< 4.00	inactive	
Cc1ccc(S(=O)(=O)N2C[C@@]34CN(C)C[C@@H](O3)[C@H]3[C@@H](Oc5ncccn5)CC[C@]2(C(C)C)[C@H]34)cc1	4.70	17 µM				
COCn1ccc(N2C[C@H]3O[C@]4(C2)CN(S(=O)(=O)c2ccc(C)cc2)[C@]2(C(C)C)CC[C@H](O)[C@H]3[C@H]42)nc1=O	< 4.77	> 50 µM				
Cc1ccc(S(=O)(=O)N2C[C@@]34CN(Cc5nc6ccccc6s5)C[C@@H](O3)[C@H]3C(=O)CC[C@]2(C(C)C)[C@H]34)cc1	5.28	37 µM				
Cc1ccc(S(=O)(=O)N2C[C@@]34CN(Cc5nc6ccccc6s5)C[C@@H](O3)[C@@H]3[C@H]4[C@@]2(C(C)C)CC[C@@H]3O)cc1	5.18	12 µM				
Cc1ccc(S(=O)(=O)N2C[C@@]34CN(CCc5c[nH]c6ccccc56)C[C@@H](O3)[C@@H]3[C@H]4[C@@]2(C(C)C)CC[C@@H]3O)cc1	5.08	13 µM				
Cc1ccc(S(=O)(=O)N2C[C@@]34CN(C(=O)C5CC5)C[C@@H](O3)[C@H]3[C@@H](Oc5ncccn5)CC[C@]2(C(C)C)[C@H]34)cc1	< 4.40	> 50 µM				
Cc1ccc(S(=O)(=O)N2C[C@@]34CN(Cc5ccccc5)C[C@@H](O3)[C@@H]3[C@H]4[C@@]2(C(C)C)C=C[C@@H]3O)cc1	4.77	> 50 µM				
Cc1ccc(S(=O)(=O)N2C[C@@]34CNC[C@@H](O3)[C@H]3C(=O)CC[C@]2(C(C)C)[C@H]34)cc1	< 4.30	> 50 µM				
COc1ccc(CCN2C[C@H]3O[C@]4(C2)CN(S(=O)(=O)c2ccc(C)cc2)[C@]2(C(C)C)C=C[C@H](Oc5ncccn5)[C@H]3[C@H]42)cc1	< 4.30					
Cc1ccc(S(=O)(=O)N2C[C@@]34CN(C(=O)c5ccc(F)cc5N)C[C@@H](O3)[C@@H]3[C@H]4[C@@]2(C(C)C)CC[C@@H]3O)cc1	4.85	20 µM				
COc1ccc(CCN2C[C@H]3O[C@]4(C2)CN(S(=O)(=O)c2ccc(C)cc2)[C@]2(C(C)C)C=C[C@H](O)[C@H]3[C@H]42)cc1	5.43	12 µM			inactive	inactive
Cc1ccc(S(=O)(=O)N2C[C@@]34CN(Cc5ccccc5)C[C@@H](O3)[C@H]3C(=O)CC[C@]2(C(C)C)[C@H]34)cc1	5.08	5.8 µM				
